13 compounds from PubChem BioAssay can be followed below.

Experiment [1] can be described thus: inhibitors of TNFa-induced NFkB p65 translocation, primary screen, imaging, HUVEC, MLSMR starter and 10KST1 sets (AID 438;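 active = inhibition above 20% together with a positive visual image hit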;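 also: compound added about 3h40 before a 20 min TNFalpha stimulation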;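 as to inhibition: signal is the nuclear over cytoplasmic p65 intensity ratio per well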). The following applies: HUVEC TNFa-induced p65 nuclear translocation; cell count: measured here: nuclei count (cytotoxicity indicator), at 2.08 µM; inhibition: at 2 µM, stronger effect = higher value, 0% TNFa-plus-vehicle, 100% no-TNFa wells.
Experiment [2] is described as follows: inhibitors of mutant huntingtin aggregation, primary screen, imaging, exon1htt(103Q)mCFP cells, high-content imaging (AID 483;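 active = visual image review flags a hit and inhibition of aggregation exceeds 20%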;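 also: compound exposure lasted 3 days before fixation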;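 as to nuclei count: percent of the per-plate median nuclei count of sample wells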). The following applies: exon1htt(103Q)mCFP cell line, aggregate imaging, at 2 µM; inhibition of aggregation: stronger effect = higher value; nuclei count: measured here: cell count, toxicity.
Experiment [3] is described as follows: inhibitors of E-selectin induction by TNFa, primary screen, imaging, HUVEC, immunofluorescence, MLSMR starter and 10KST1 sets (AID 487;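 active = visually confirmed hit in the image check and inhibition above 20%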;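 as to inhibition: signal is fraction of cell area covered by stained E-selectin grains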;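 as to nuclei count: 100% = median nuclei count of all wells on the same plate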). The following applies: HUVEC TNFalpha-induced E-selectin immunofluorescence imaging, at 2 µM; inhibition: stronger effect = higher value; nuclei count: measured here: cell number, toxicity.
Experiment [4] concerns the target Voltage-gated potassium channel subunit beta-2 (Rattus norvegicus) (UniProt P62483). In words: KvBeta enzyme negative modulators, primary screen, biochemical, NADPH fluorescence (AID 622).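 Also: slope of raw intensity against log time taken from 70 to 1610 s.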 As to conditions: recombinant KvBeta, 4-cyanobenzaldehyde reduction, at 10 µM, stronger effect = higher value.
The target is the same in experiment [5]. As to the kind of experiment: KvBeta positive modulators, primary screen, biochemical, NADPH fluorescence (AID 623;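 active = NADPH fluorescence slope more negative than the mean of all samples by about 3 SD, 99.7% confidence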;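 also: fluorescence intensity change per second fitted from 20 to 320 s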). As to conditions: Recombinant KvBeta, NADPH fluorescence decrease slope, 10 min; at 10 µM; stronger effect = lower value.
Experiment [6] deals with Muscarinic acetylcholine receptor M4 (Homo sapiens) (UniProt P08173). In words: compounds altering M4/GIRK thallium flux, either direction, primary screen, M4 allosteric agonist project, cell-based, HEK293 M4/GIRK, BTC-AM (AID 625;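 active = fluorescence slope after compound addition differing from the mean of all tested samples at 99.7% confidence, mostly higher but some lower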;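 also: thallium influx through GIRK channels coupled to M4 in HEK293 cells with BTC-AM dye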). As to conditions: at 10 µM, actives lie on both sides. Put shortly: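 System: HEK293 cells with M4 receptor and GIRK channels | Incubation: Cells overnight at 37 °C, BTC-AM loading 1 h, reads 2 min total | Technique: Kinetic BTC-AM fluorescence sampled at 1 Hz, 10 s pre-addition baseline | Measure: Post-addition slope, 15–24 s, of baseline-normalized fluorescence | Control set: Carbachol positive, DMSO negative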
Sequence of Muscarinic acetylcholine receptor M4 (Homo sapiens) (P08173 whole entry, looked up): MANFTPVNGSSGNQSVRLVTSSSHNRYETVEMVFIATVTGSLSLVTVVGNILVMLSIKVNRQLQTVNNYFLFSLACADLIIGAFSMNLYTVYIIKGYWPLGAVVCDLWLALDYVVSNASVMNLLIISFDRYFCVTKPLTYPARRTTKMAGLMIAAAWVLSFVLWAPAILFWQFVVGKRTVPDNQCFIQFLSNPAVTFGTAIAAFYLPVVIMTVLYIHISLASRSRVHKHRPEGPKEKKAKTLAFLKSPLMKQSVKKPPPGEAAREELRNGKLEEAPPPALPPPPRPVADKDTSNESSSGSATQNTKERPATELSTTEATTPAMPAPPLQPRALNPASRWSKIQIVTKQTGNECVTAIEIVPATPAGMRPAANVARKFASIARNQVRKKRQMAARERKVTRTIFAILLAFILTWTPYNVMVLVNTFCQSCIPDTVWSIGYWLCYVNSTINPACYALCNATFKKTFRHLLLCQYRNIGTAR

Experiment [7] is described as follows: inhibitors of Sendai virus-induced IRF3 signaling, primary screen, TLR/RLR signaling modifier project, cell-based, Sendai virus stimulus, luciferase, 10K MLSCN set (AID 602276;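 active = inhibition at or above 50% at 10 µM; inactive = inhibition below 50%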;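 also: firefly luciferase from ISG56 promoter only with Renilla not read in this screen; 0% = Sendai virus plus DMSO and 100% = medium plus DMSO without virus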). The following applies: HEK293 RL24 IRF3 luciferase reporter, at 10 µM, stronger effect = higher value. Background: A reporter such as luciferase makes a cellular process visible.
Experiment [8] in a line: inhibitors of poly I:C-induced TLR3 signaling, primary screen, cell-based, poly I:C stimulus, luciferase, 10K MLSCN set (AID 602277;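 active = inhibition of the reporter signal at or above 50%; inactive = inhibition below 50%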). The following applies: HEK293-TLR3 RL24 IRF3 luciferase reporter, at 10 µM, stronger effect = higher value.

Activity calls are given as the source filed them.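 The calls were made as follows, unless noted: active = fluorescence slope higher than the sample average by over 3 SD (cut at about -0.22 in these data, passing the limit was not always enough); inactive = the rest.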

Sequence of Voltage-gated potassium channel subunit beta-2 (Rattus norvegicus) (P62483 whole entry, looked up): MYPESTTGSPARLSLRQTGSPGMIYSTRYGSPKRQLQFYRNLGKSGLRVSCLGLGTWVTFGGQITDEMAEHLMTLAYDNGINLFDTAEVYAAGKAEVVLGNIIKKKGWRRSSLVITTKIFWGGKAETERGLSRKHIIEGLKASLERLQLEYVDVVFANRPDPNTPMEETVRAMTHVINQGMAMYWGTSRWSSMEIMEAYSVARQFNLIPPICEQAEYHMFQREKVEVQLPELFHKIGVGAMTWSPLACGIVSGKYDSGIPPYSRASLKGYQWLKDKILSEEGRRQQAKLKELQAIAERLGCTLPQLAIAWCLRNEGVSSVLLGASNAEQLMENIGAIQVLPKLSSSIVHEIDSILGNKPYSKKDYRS

Take `O=c1c(F)cn(C2CCCO2)c(=O)n1Cc1c(F)cccc1Cl` (stereo not drawn): the cell count in experiment [1] was found to be 738. Also, the inhibition (as a rule, the drop in the measured response relative to a control, in per cent) in experiment [1] was -7.1% (inactive); in experiment [3], -114% (inactive); in experiment [7], 5.15% (inactive); in experiment [8], 13.2% (inactive). Also, the inhibition of aggregation in experiment [2] is -9.4% (inactive). For the same compound, the nuclei count in experiment [2] came to 103%; in experiment [3] it was 140%. In addition, the figures for the fluorescence slope in experiment [4] and in experiment [6] were -0.549 (inactive) and 0.00479 (inactive), respectively. Further, the NADPH fluorescence slope in experiment [5] is -1.3e-05 (inactive).

Consider `Cn1cnnc1SCC(=O)Nc1sc2c(c1C#N)CCCCC2`, for which the cell count in experiment [1] is 564. For the same compound, the inhibition in experiment [1] was -29.4% (inactive); in experiment [3] it was -29.2% (inactive); in experiment [7] it was -24.5% (inactive); in experiment [8] it was -31.5% (inactive). Besides, the inhibition of aggregation in experiment [2] is 2.6% (inactive). In addition, the nuclei count in experiment [2] was determined as 80.6%; in experiment [3], 108%. In addition, the fluorescence slope in experiment [4] was -0.499 (inactive); in experiment [6], 0.00534 (inactive). Also, the NADPH fluorescence slope in experiment [5] was 0.000104 (inactive).

For the compound `CCCCC(CC)C(=O)Nc1ccc(Cl)cn1` (stereo not drawn), the cell count in experiment [1] turned out to be 461. Also, the inhibition is 8.5% (inactive) in experiment [1], -29.4% (inactive) in experiment [3], 13.3% (inactive) in experiment [7] and 17.2% (inactive) in experiment [8]. Besides, the inhibition of aggregation in experiment [2] is 4.5% (inactive). Moreover, the nuclei count in experiment [2] is 102%; in experiment [3] it was 117%. The fluorescence slope in experiment [4] was -0.377 (inactive); in experiment [6], 0.00769 (inactive). In addition, the NADPH fluorescence slope in experiment [5] was -7.8e-05 (inactive).

As to `O=C(Cn1cnc2c(nnn2-c2ccc(F)cc2)c1=O)NCc1ccco1`, in experiment [1], the cell count worked out at 657. In addition, the inhibition in experiment [1] is 9.2% (inactive); in experiment [3] it was -8.8% (inactive); in experiment [7], 5.73% (inactive); in experiment [8], 12% (inactive). Moreover, in experiment [2], the inhibition of aggregation is -33.9% (inactive). Besides, the nuclei count in experiment [2] was found to be 78.6%; in experiment [3], 122%. The values for the fluorescence slope in experiment [4] and in experiment [6] were -0.596 (inactive) and 0.00537 (inactive), respectively. Moreover, the NADPH fluorescence slope in experiment [5] was -4.4e-06 (inactive).

Take `COc1cc(-c2c(C#N)c(N)nc3c2CCCC3)cc(OC)c1OC`: the cell count in experiment [1] came to 620. Also, the inhibition in experiment [1] is -8.6% (inactive); in experiment [3] it was -110% (inactive); in experiment [7], 20% (inactive); in experiment [8], 26.4% (inactive). For the same compound, in experiment [2], the inhibition of aggregation was 0.1% (inactive). The nuclei count in experiment [2] was 101%; in experiment [3], 121%. Also, the values for the fluorescence slope in experiment [4] and in experiment [6] were -0.534 (inactive) and 0.0058 (inactive), respectively. Further, the NADPH fluorescence slope in experiment [5] was -6.8e-05 (inactive).

Regarding `O=C(OCc1nnc(-c2ccccc2)o1)c1ccc(S(=O)(=O)NCc2ccco2)cc1`, in experiment [1], the cell count was determined as 722. In addition, the inhibition in experiment [1] is -8.9% (inactive); in experiment [3] it was -51.8% (inactive); in experiment [7] it was -7.1% (inactive); in experiment [8], 2.67% (inactive). In addition, in experiment [2], the inhibition of aggregation was -17.9% (inactive). Further, the nuclei count in experiment [2] was 89.7%; in experiment [3], 113%. Further, the fluorescence slope was -0.458 (inactive) in experiment [4] and 0.00635 (inactive) in experiment [6]. Also, the NADPH fluorescence slope in experiment [5] is -0.000324 (inactive).

With `O=S(=O)(NCC(O)COCc1ccco1)c1cccs1` (stereo not drawn), the cell count in experiment [1] was 297. Moreover, the inhibition was 8% (inactive) in experiment [1], 1.6% (inactive) in experiment [3], 2.99% (inactive) in experiment [7] and 8.32% (inactive) in experiment [8]. Further, the inhibition of aggregation in experiment [2] is -14.1% (inactive). Further, the nuclei count in experiment [2] came to 108%; in experiment [3], 97.5%. Besides, the fluorescence slope is -0.587 (inactive) in experiment [4] and 0.00581 (inactive) in experiment [6]. Moreover, the NADPH fluorescence slope in experiment [5] was -3.7e-05 (inactive).

In the case of `CC(C)OC(=O)CSc1nnc(Cc2ccccc2)n1Cc1ccco1`, the cell count in experiment [1] is 726. In addition, the inhibition was 28.5% (active) in experiment [1], 44% (inactive) in experiment [3], 10.9% (inactive) in experiment [7] and 6.75% (inactive) in experiment [8]. Also, the inhibition of aggregation in experiment [2] is -13% (inactive). The nuclei count worked out at 106% in experiment [2] and 100% in experiment [3]. Besides, the fluorescence slope in experiment [4] was -0.419 (inactive); in experiment [6], 0.0048 (inactive). In experiment [5], the NADPH fluorescence slope is -2.4e-05 (inactive).

For `Cc1ccccc1CN1CCNC1=O`, the cell count in experiment [1] was 624. Also, the inhibition in experiment [1] is 40.3% (active); in experiment [3], -69.6% (inactive); in experiment [7], 23.3% (inactive); in experiment [8], 26.8% (inactive). The inhibition of aggregation in experiment [2] is 7% (inactive). Besides, the results for the nuclei count in experiment [2] and in experiment [3] were 88.7% and 138%, respectively. In addition, the fluorescence slope in experiment [4] is -0.558 (inactive); in experiment [6] it was 0.00621 (inactive). In experiment [5], the NADPH fluorescence slope was -4e-05 (inactive).

In the case of `O=C(C1CC1)N1CCc2cc(S(=O)(=O)N(CCO)Cc3ccccc3)ccc21`, the cell count in experiment [1] was 612. The inhibition was 7.7% (inactive) in experiment [1], -91% (inactive) in experiment [3], -3.85% (inactive) in experiment [7] and -12.4% (inactive) in experiment [8]. Moreover, the inhibition of aggregation in experiment [2] was -16% (inactive). Moreover, the nuclei count was 108% in experiment [2] and 122% in experiment [3]. The fluorescence slope in experiment [4] was -0.498 (inactive); in experiment [6], 0.00651 (inactive). Moreover, in experiment [5], the NADPH fluorescence slope was 0.000108 (inactive).

In the case of `CCC(C)c1ccc(NC(=O)C2CC2)cc1` (stereo not drawn), the cell count in experiment [1] came to 466. For the same compound, the inhibition in experiment [1] is -11.6% (inactive); in experiment [3], -74.9% (inactive); in experiment [7], -20.4% (inactive); in experiment [8], -80.1% (inactive). For the same compound, the inhibition of aggregation in experiment [2] was -13.6% (inactive). The nuclei count was 110% in experiment [2] and 118% in experiment [3]. Also, the fluorescence slope is -0.569 (inactive) in experiment [4] and 0.00602 (inactive) in experiment [6]. Moreover, in experiment [5], the NADPH fluorescence slope is -4.3e-05 (inactive).

Consider `CCC(=O)/C=C1\Sc2ccc(OC)cc2N1CCO`, for which the cell count in experiment [1] stood at 626. For the same compound, the inhibition in experiment [1] is 2.4% (inactive); in experiment [3], -28.2% (inactive); in experiment [7] it was 21.2% (inactive); in experiment [8] it was 9.17% (inactive). The inhibition of aggregation in experiment [2] was -1.7% (inactive). Further, the figures for the nuclei count in experiment [2] and in experiment [3] were 93.6% and 85.1%, respectively. In addition, the fluorescence slope in experiment [4] is -0.577 (inactive); in experiment [6], 0.0067 (inactive). Also, in experiment [5], the NADPH fluorescence slope is -3.8e-05 (inactive).

For the compound `NC(=O)c1nsnc1-c1ccccc1O`, the cell count in experiment [1] was determined as 504. For the same compound, the inhibition was -9.3% (inactive) in experiment [1], 20.3% (inactive) in experiment [3], -10.2% (inactive) in experiment [7] and -7.73% (inactive) in experiment [8]. Also, the inhibition of aggregation in experiment [2] was -3.4% (inactive). Also, the nuclei count in experiment [2] stood at 107%; in experiment [3], 100%. The fluorescence slope is -0.531 (inactive) in experiment [4] and 0.00622 (inactive) in experiment [6]. In experiment [5], the NADPH fluorescence slope is 0.0001 (inactive).
